The list is not random: actives were taken first. Their share in the collection is about 2.1%.
XiGFP reactiv: activators of X-chromosome reactivation in mouse fibroblasts | XiGFP mouse fibroblasts, % GFP-positive cells imaging, 3 d; cells co-treated with 5-aza-dC sensitizer; scaled so ellipticine positive control = 100% | activation, % at 7.58 µM | actives 0.055% (n = 360,000) | AID 743238;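 active = mean normalized replicate activation at least 10% and every replicate at or above 10%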
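Schedule: 3 d treatment, 15 min room-temperature fixation; system: 68-5-11 XiGFP fibroblast line; buffer or medium: DMEM plus 5-aza-dC sensitizer; control set: ellipticine 6 µM positive control; compound: one concentration, pinned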
PAX8 reporter: inhibitors of PAX8 transcriptional activity in RMG-I cells. RMG-I TPO-luciferase reporter, SteadyGlo, 24 h. inhibition, % at 12.6 µM. actives 1.2% (n = 360,000);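 active = mean replicate inhibition at least 60% with every replicate also reaching 60%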;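 note: luciferase light reporting Pax8 driven TPO promoter activity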
PGC1a acetyl inh: lowers PGC1a acetylation signal in U2OS cells; AlphaScreen anti-acetyl-lysine; with virally co-expressed GCN5 acetyltransferase; inhibition, % at 15.6 µM; actives 0.17% (n = 350,000);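 active = every replicate shows inhibition of at least 40%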
AF4-AF9 inh: inhibitors of human MLL-AF4/AF9 interaction | inhibition, % at 10 µM | actives 0.47% (n = 350,000) | P42568 | AlphaScreen, biotin-AF4 peptide binding to FLAG-AF9 | AID 651704;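 active = every replicate reaching a set inhibition limit, whatever the replicate mean, cut at about 25% in these data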
Target sequence (P42568 whole entry, looked up): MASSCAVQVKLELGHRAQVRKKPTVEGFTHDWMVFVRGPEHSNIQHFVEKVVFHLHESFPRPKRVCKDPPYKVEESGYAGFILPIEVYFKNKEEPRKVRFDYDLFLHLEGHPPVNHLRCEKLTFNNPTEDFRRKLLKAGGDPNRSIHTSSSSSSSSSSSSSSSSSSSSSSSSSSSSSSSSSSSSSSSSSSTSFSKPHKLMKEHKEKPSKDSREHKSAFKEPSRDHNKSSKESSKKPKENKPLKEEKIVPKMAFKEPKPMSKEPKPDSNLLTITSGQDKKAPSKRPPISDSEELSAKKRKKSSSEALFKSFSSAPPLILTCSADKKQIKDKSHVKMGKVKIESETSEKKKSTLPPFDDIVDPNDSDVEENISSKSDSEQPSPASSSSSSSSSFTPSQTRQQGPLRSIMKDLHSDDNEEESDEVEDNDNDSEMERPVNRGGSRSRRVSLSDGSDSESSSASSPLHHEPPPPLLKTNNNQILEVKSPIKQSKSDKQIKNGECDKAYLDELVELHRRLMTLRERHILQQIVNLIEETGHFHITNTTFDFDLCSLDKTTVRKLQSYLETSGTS
EWS-Fli block: EWS/Fli transcriptional activity inhibition; A673 NR0B1-luciferase reporter, viability-normalised; inhibition, % at 12.6 µM; actives 0.67% (n = 350,000);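 active = mean inhibition of at least 50% after viability correction, with every replicate also passing that limit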;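 note: firefly luciferase signal divided by Alamar Blue viability fluorescence both relative to DMSO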
GSIS activator: GLuc luminescence reporter in INS-1E cells, primary screen for activators of glucose-dependent secretion of insulin; INS-1E GLuc reporter insulin secretion, 2-3 h; activation, % at 16.6 µM; actives 0.61% (n = 370,000); AID 743287;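 active = lowest replicate activation of at least 40%, so every replicate reaches that level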
Numbers stand for hits; 0 = inactive; ? = inconclusive; - = not tested or not shown; ! = a repeat was not active.

SMILES	XiGFP reactiv	PAX8 reporter	PGC1a acetyl inh	AF4-AF9 inh	EWS-Fli block	GSIS activator
CCOC(=O)/C(=C\c1ccccc1)C(=O)c1cc(C(C)=O)c(Nc2ccccc2)s1	-	-	0	-	-	-
C[C@@H]1CN([C@H](C)CO)C(=O)c2cc(/C=C/c3ccccc3)cnc2O[C@@H]1CN(C)C(=O)CN1CCOCC1	0	0	0	0	0	0
CCC(=O)N=c1sc2cc([N+](=O)[O-])ccc2n1CCOC	0	0	-	-	-	0
C[C@H]1CN([C@@H](C)CO)C(=O)Cc2cc(NC(=O)CCCN(C)C)ccc2O[C@H]1CN(C)S(=O)(=O)c1ccc(Cl)cc1	0	0	0	0	0	0
CC(=O)Nc1ccc(S(=O)(=O)Nc2ccc(Cl)cn2)cc1	0	0	0	0	0	0
O=C(CNC(=O)c1ccco1)N/N=C/c1ccc(C(=O)O)cc1	0	0	0	0	0	48
C#CCN(C[C@@H]1[C@@H](OC(=O)NC2CCCC2)[C@@H](OC(=O)NC2CCCC2)Cn2c(=O)ccc(=O)n21)S(=O)(=O)c1ccc(C)cc1	0	96	0	0	68	0
N#C/C(=C(\O)c1ccco1)c1ccccn1	-	-	0	-	-	0
CC(=O)Nc1ccc(S(=O)(=O)c2ccnc3cc(Cl)ccc23)cc1	0	110	-	0	0	-
CO[C@@H]1CN(C)C(=O)c2cc(NC(=O)NC3CCCC3)ccc2OC[C@H](C)N(CC2CC2)C[C@@H]1C	0	0	0	0	-	0
CC(C)NC(=O)N(C)C[C@@H]1Oc2ccc(N)cc2C(=O)N(C)C[C@H]1C	0	-	-	-	-	0
CCOC(=O)c1c(N)c(C#N)c2n1CCCC2	-	-	0	-	-	71
CCOC(=O)C(=Cc1ccc(Br)cc1)C(=O)OCC	0	0	0	0	?	0
C[C@@H]1CN([C@H](C)CO)C(=O)c2cc(NC(=O)c3ccncc3)ccc2O[C@@H](C)CCCCO[C@H]1CN(C)C	0	0	0	0	0	0
C=C(C(=O)c1ccccc1)C(NC(C)(C)C)c1ccccc1 (centres undefined)	0	81	-	0	0	-
O=C(Nc1ccccc1C(=O)N/N=C/c1ccccc1)c1ccco1	0	0	0	0	0	93
COC/C=C/C1=CC2=CC(=O)C(C)(OC(=O)c3cnc4ccccc4n3)C(=O)C2=CN1c1ccccc1 (centres undefined)	0	67	-	0	0	0
O=C(O)c1ccc(S(=O)(=O)N2CCC3(CC2)CC(=O)c2ccccc2O3)cc1	0	0	0	0	0	50
Cc1ccccc1COC(=O)c1cc([N+](=O)[O-])ccc1N1CCOCC1	0	0	-	0	-	0
CC(C)NC(=O)N1[C@@H]2CN(C(=O)c3ccccc3F)c3ccccc3[C@@H]2[C@@H]1CO	0	0	0	0	0	0
C[C@H]1CCCCO[C@@H](CN(C)C)[C@@H](C)CN([C@@H](C)CO)C(=O)c2cc(NC(=O)Nc3ccc4c(c3)OCO4)ccc2O1	0	0	0	-	0	0
COc1ccc(S(=O)(=O)Nc2ccc3c(c2)C(=O)N([C@@H](C)CO)C[C@@H](C)[C@@H](CN(C)S(=O)(=O)c2ccc(C)cc2)OCCCC[C@@H](C)O3)cc1	0	67	0	0	0	0
COc1ccc2c3c([nH]c2c1)[C@@H](CO)N(C(=O)C1CCC1)CC31CCN(C(=O)c2ccncc2)CC1	0	0	-	0	0	0
CCOc1ccc(N2CC(C(=O)Nc3ccc(S(=O)(=O)NCC4CCCO4)cc3)CC2=O)cc1 (centres undefined)	0	0	56	0	0	0
C[C@@H]1CN([C@@H](C)CO)C(=O)Cc2cc(NC(=O)Nc3ccc(F)cc3)ccc2O[C@H]1CN(C)Cc1ccc(Cl)c(Cl)c1	0	105	0	0	0	0
SMILES	XiGFP reactiv	PAX8 reporter	PGC1a acetyl inh	AF4-AF9 inh	EWS-Fli block	GSIS activator
C[C@H]1CN([C@@H](C)CO)C(=O)c2cc(NC(=O)C3CCCCC3)ccc2O[C@@H]1CN(C)Cc1ccc(C(=O)O)cc1	0	-	0	0	0	0
CC(=O)c1cccc(-c2ccnc3c2CC(C(=O)NCc2ccc(N4CCN(C)CC4)cc2)O3)c1 (centres undefined)	0	0	-	0	0	0
C[C@@H]1CN([C@H](C)CO)C(=O)c2cc(N(C)C)ccc2O[C@@H](C)CCCCO[C@@H]1CN(C)C(=O)Nc1ccc(F)cc1	0	0	0	0	0	0
COc1ccc(S(=O)(=O)Nc2ccc3c(c2)C(=O)N([C@H](C)CO)C[C@@H](C)[C@H](CN(C)Cc2ccc4c(c2)OCO4)OCCCC[C@H](C)O3)cc1	0	0	0	0	0	0
COc1cc(NC(=O)c2csc(N)n2)cc(C(=O)Nc2cccc(C(F)(F)F)c2)c1	0	82!	0	0	61	0
O=C(N/N=C/c1ccncc1)c1cc(-c2ccc(Br)s2)[nH]n1	0	0	0	0	0	43
C[C@H]1CN([C@@H](C)CO)C(=O)c2cccc(NC(=O)C3CCOCC3)c2O[C@H]1CN(C)C(=O)Nc1ccc(C(F)(F)F)cc1	0	0	0	0	0	0

Compound activity: PubChem, Broad Institute
